Consider 49 compounds from ChEMBL document CHEMBL1136010, “Synthesis and evaluation of indenopyrazoles as cyclin-dependent kinase inhibitors. 3. Structure activity relationships at C3(1,2)” (J Med Chem, 2002).

For test [1], the target named is Cyclin-dependent kinase 4/cyclin D1 (Homo sapiens, UniProt P11802). The test is described as follows: Inhibitory concentration against Cyclin-dependent kinase 4-cyclin D1. Type of test: protein-complex assay. Put shortly:
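CDK4/cyclin D1 came from extracts of insect cells dually infected with baculovirus vectors. Reactions were started with 4 units of enzyme, run 15 min at room temperature, and stopped with EDTA. Product was captured on GSH-Sepharose and counted by scintillation.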

The target in test [2] is Cyclin-dependent kinase 2/cyclin E (Homo sapiens, UniProt P24941). Kind of test: Inhibitory concentration against Cyclin-dependent kinase 2-cyclin E. Type of test: protein-complex assay.
The test system of test [3] is HCT-116. The test is described as follows: Inhibition of HCT116 colon carcinoma cell proliferation. Type of test: functional, cell-based. Particulars: Homo sapiens. The gist of the method: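 SRB colorimetric growth assay. Exponentially growing cells were seeded so they would undergo 3-5 doublings before reaching 85% confluence. Graded compound concentrations were added 18 h later, and cells were incubated 5 days at 37 °C in 5% CO2. Cells were fixed with cold TCA for 1 h at 4 °C, stained with 0.4% SRB in 1% acetic acid, solubilized in 10 mM Tris base, and OD read at 570 nm.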

Chain of Cyclin-dependent kinase 4/cyclin D1 (P11802 whole entry): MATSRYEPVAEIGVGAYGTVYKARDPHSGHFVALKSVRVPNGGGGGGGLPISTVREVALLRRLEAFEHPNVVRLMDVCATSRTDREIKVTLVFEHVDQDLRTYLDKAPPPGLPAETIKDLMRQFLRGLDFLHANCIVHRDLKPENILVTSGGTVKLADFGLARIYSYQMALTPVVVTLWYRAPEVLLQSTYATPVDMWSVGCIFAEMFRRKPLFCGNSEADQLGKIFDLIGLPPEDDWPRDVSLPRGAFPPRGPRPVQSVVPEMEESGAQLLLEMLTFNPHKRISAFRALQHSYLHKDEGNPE
Chain of Cyclin-dependent kinase 4/cyclin D1 (P24385 whole entry, further chain): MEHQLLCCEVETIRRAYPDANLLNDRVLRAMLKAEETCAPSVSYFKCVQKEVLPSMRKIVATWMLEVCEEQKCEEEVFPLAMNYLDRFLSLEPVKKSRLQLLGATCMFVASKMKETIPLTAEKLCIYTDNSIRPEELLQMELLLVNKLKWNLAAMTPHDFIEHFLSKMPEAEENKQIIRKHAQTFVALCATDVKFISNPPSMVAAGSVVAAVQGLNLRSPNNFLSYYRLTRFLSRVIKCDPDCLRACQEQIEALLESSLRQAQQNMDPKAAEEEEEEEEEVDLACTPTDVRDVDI

Turning to `O=C(CN1CCC(O)CC1)Nc1cccc2c1C(=O)c1c-2n[nH]c1-c1ccc(N2CCOCC2)cc1`, the half-maximal inhibitory concentration (IC50) was 110 nM in test [1] and 85 nM in test [2].

Consider `CC(=O)Nc1cccc2c1C(=O)c1c-2n[nH]c1-c1cccnc1`, for which the values for the half-inhibitory concentration (IC50) in test [1] and in test [2] were over 1600 nM and 770 nM, respectively.

Take `CC(=O)Nc1cccc2c1C(=O)c1c-2n[nH]c1-c1cccs1`: the results for the IC50 in test [1] and in test [2] were 4500 nM and 180 nM, respectively.

For `CC(=O)Nc1cccc2c1C(=O)c1c-2n[nH]c1-c1sccc1C`, the IC50 is over 3100 nM in test [1] and 260 nM in test [2].

Take `Cc1cc(-c2[nH]nc3c2C(=O)c2c(NC(N)=O)cccc2-3)c(C)s1`: the half-inhibitory concentration (IC50) was over 1500 nM in test [1] and 61 nM in test [2].

As for `Cc1ccc(-c2[nH]nc3c2C(=O)c2c(NC(N)=O)cccc2-3)s1`, the IC50 in test [1] is 53 nM; in test [2], 13 nM; in test [3], 29 nM.

`NC(=O)Nc1cccc2c1C(=O)c1c-2n[nH]c1C1CC1`: the half-maximal inhibitory concentration (IC50) in test [1] was 1400 nM; in test [2] it was 140 nM.

With `CN1CCN(CC(=O)Nc2cccc3c2C(=O)c2c-3n[nH]c2-c2ccc(N(C)C)cc2)CC1`, the IC50 in test [1] stood at 55 nM; in test [2] it was 29 nM.

As to `CC(=O)Nc1cccc2c1C(=O)c1c-2n[nH]c1-c1cc(Cl)sc1Cl`, the IC50 in test [1] and in test [2] was over 2600 nM in each case.

On to `CSc1ccc(-c2[nH]nc3c2C(=O)c2c(NC(C)=O)cccc2-3)cc1`, for which the figures for the IC50 in test [1] and in test [2] were 340 nM and 120 nM, respectively.

Take `CN1CCN(CC(=O)Nc2cccc3c2C(=O)c2c-3n[nH]c2-c2ccc(N3CCOCC3)cc2)CC1`: the IC50 in test [1] came out at 190 nM; in test [2], 42 nM.

Take `CN(C)c1ccc(-c2[nH]nc3c2C(=O)c2c(NC(=O)CN4CCC(CN)CC4)cccc2-3)cc1`: the IC50 stood at 7 nM in test [1], 15 nM in test [2] and 74 nM in test [3].

Turning to `CC(=O)Nc1cccc2c1C(=O)c1c-2n[nH]c1C1CC1`, the IC50 in test [1] was over 3700 nM; in test [2] it was 480 nM.

In the case of `CCCc1ccc(-c2[nH]nc3c2C(=O)c2c(NC(C)=O)cccc2-3)cc1`, the values for the IC50 in test [1] and in test [2] were 1900 nM and 490 nM, respectively.

Take `CC(=O)Nc1cccc2c1C(=O)c1c-2n[nH]c1-c1ccc(Oc2ccccc2)cc1`: the IC50 in test [1] and in test [2] was over 2500 nM each time.

As for `CC(=O)Nc1cccc2c1C(=O)c1c-2n[nH]c1-c1ccncc1`, the IC50 was 1300 nM in test [1] and 76 nM in test [2].

Turning to `CC(=O)Nc1cccc2c1C(=O)c1c-2n[nH]c1C(C)C`, the IC50 in test [1] was over 3700 nM; in test [2] it was 840 nM.

For `CC(=O)Nc1cccc2c1C(=O)c1c-2n[nH]c1-c1ccc(O)cc1`, the 50% inhibitory concentration (IC50) in test [1] came out at 2300 nM; in test [2], 530 nM.

For the compound `CC(C)c1[nH]nc2c1C(=O)c1c(NC(=O)CN3CCC(CN)CC3)cccc1-2`, the IC50 in test [1] is 340 nM; in test [2], 48 nM.

With `CCc1[nH]nc2c1C(=O)c1c(NC(C)=O)cccc1-2`, the IC50 in test [1] was over 3900 nM; in test [2], 1500 nM.

As for `NC(=O)C1CCN(CC(=O)Nc2cccc3c2C(=O)c2c-3n[nH]c2C2CCCCC2)CC1`, the IC50 in test [1] is over 570 nM; in test [2], 36 nM.

`CC(=O)Nc1cccc2c1C(=O)c1c(-c3ccccc3)n[nH]c1-2`: the IC50 in test [1] turned out to be 840 nM; in test [2], 240 nM.

Regarding `NCC1CCN(CC(=O)Nc2cccc3c2C(=O)c2c-3n[nH]c2C2CC2)CC1`, the figures for the IC50 in test [1] and in test [2] were 430 nM and 55 nM, respectively.

Consider `CN(C)c1ccc(-c2[nH]nc3c2C(=O)c2c(NC(=O)CN4CCC(O)CC4)cccc2-3)cc1`, for which the IC50 in test [1] turned out to be 50 nM; in test [2] it was 33 nM.

Take `CCOc1ccc(-c2[nH]nc3c2C(=O)c2c(NC(C)=O)cccc2-3)cc1`: the IC50 is over 580 nM in test [1] and over 400 nM in test [2].

As to `CCc1[nH]nc2c1C(=O)c1c(NC(=O)CN3CCC(C(N)=O)CC3)cccc1-2`, the half-inhibitory concentration (IC50) in test [1] is over 2600 nM; in test [2], over 130 nM.

Turning to `CC(=O)Nc1cccc2c1C(=O)c1c(-c3ccc(C)cc3)n[nH]c1-2`, the IC50 in test [1] stood at 490 nM; in test [2], 160 nM.

As for `NC(=O)Nc1cccc2c1C(=O)c1c-2n[nH]c1-c1ccco1`, the IC50 in test [1] was found to be 840 nM; in test [2], 86 nM.

Take `CC(C)c1[nH]nc2c1C(=O)c1c(NC(N)=O)cccc1-2`: the IC50 in test [1] was over 1900 nM; in test [2], 84 nM.

On to `COc1ccc(-c2[nH]nc3c2C(=O)c2c(NC(=O)CN4CCC(CN)CC4)cccc2-3)cc1`, for which the results for the IC50 in test [1] and in test [2] were 13 nM and 14 nM, respectively.

On to `NCC1CCN(CC(=O)Nc2cccc3c2C(=O)c2c-3n[nH]c2C2CCCCC2)CC1`, for which, in test [1], the IC50 amounted to 360 nM.

`CCOC(=O)c1ccc(-c2[nH]nc3c2C(=O)c2c(NC(N)=O)cccc2-3)s1`: the IC50 was 300 nM in test [1] and 130 nM in test [2].

In the case of `CC(=O)Nc1cccc2c1C(=O)c1c-2n[nH]c1CC(C)C`, the IC50 in test [1] and in test [2] was over 3500 nM in each case.

Consider `CC(=O)Nc1cccc2c1C(=O)c1c-2n[nH]c1C1CCCCC1`, for which the figures for the IC50 in test [1] and in test [2] were over 3200 nM and 1100 nM, respectively.

Take `CCCc1[nH]nc2c1C(=O)c1c(NC(C)=O)cccc1-2`: the IC50 in test [1] and in test [2] was over 3700 nM throughout.

Take `O=C(CN1CCOCC1)Nc1cccc2c1C(=O)c1c-2n[nH]c1-c1ccc(N2CCOCC2)cc1`: the IC50 amounted to 120 nM in test [1] and 37 nM in test [2].

For the compound `CN(C)c1ccc(-c2[nH]nc3c2C(=O)c2c(NC(=O)CN4CCOCC4)cccc2-3)cc1`, the IC50 stood at 110 nM in test [1] and 36 nM in test [2].

For the compound `CCc1ccc(-c2[nH]nc3c2C(=O)c2c(NC(C)=O)cccc2-3)cc1`, the IC50 was determined as 640 nM in test [1] and 280 nM in test [2].

`CC(=O)Nc1cccc2c1C(=O)c1c-2n[nH]c1C`: the half-maximal inhibitory concentration (IC50) in test [1] was over 4200 nM; in test [2], 11000 nM.

Take `CCc1[nH]nc2c1C(=O)c1c(NC(N)=O)cccc1-2`: the IC50 in test [1] was over 2000 nM; in test [2], 290 nM.

As for `CCCCc1[nH]nc2c1C(=O)c1c(NC(C)=O)cccc1-2`, the IC50 in test [1] and in test [2] was over 3500 nM throughout.

Take `NC(=O)Nc1cccc2c1C(=O)c1c-2n[nH]c1C1CCCCC1`: the IC50 in test [1] is over 810 nM; in test [2] it was 140 nM.

In the case of `CC(=O)Nc1cccc2c1C(=O)c1c-2n[nH]c1C(C)(C)C`, the IC50 in test [1] is over 3500 nM; in test [2] it was 980 nM.

Regarding `CC(=O)Nc1cccc2c1C(=O)c1c-2n[nH]c1-c1ccc(N(C)C)cc1`, the values for the IC50 in test [1] and in test [2] were 310 nM and 320 nM, respectively.

On to `CC(=O)Nc1cccc2c1C(=O)c1c-2n[nH]c1-c1ccc(N2CCCCC2)cc1`, for which the values for the IC50 in test [1] and in test [2] were 680 nM and 900 nM, respectively.

Turning to `CC(=O)Nc1cccc2c1C(=O)c1c(-c3ccco3)n[nH]c1-2`, the figures for the IC50 in test [1] and in test [2] were over 3500 nM and over 1700 nM, respectively.

Take `CCc1[nH]nc2c1C(=O)c1c(NC(=O)CN3CCC(CN)CC3)cccc1-2`: the half-inhibitory concentration (IC50) amounted to 1300 nM in test [1] and 240 nM in test [2].

For `CCCCc1ccc(-c2[nH]nc3c2C(=O)c2c(NC(C)=O)cccc2-3)cc1`, the results for the half-maximal inhibitory concentration (IC50) in test [1] and in test [2] were over 2800 nM and over 560 nM, respectively.

For the compound `CC(=O)Nc1cccc2c1C(=O)c1c-2n[nH]c1-c1ccc(N2CCOCC2)cc1`, the concentration for half-maximal inhibition (IC50) in test [1] was determined as 860 nM; in test [2] it was 370 nM.

In general, IC50 refers to the concentration at which inhibition is half-maximal. A high value points to weaker potency in that assay.
